Series [1] is described as follows: Tmax in C57BL/6 mouse at 0.5 umol/kg, po. The format is ADME, organism-based. As to conditions: in vivo. In outline: (§1)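 Male C57BL/6 mice (20±2 g, 7 weeks old) received a single oral dose in 2% Tween-80 aqueous solution. Blood was extracted with MeOH or EtOAc, depending on the compound, and assayed by HPLC. Parameters were derived from the mean profiles (n=5).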

Series [2] in a line: Cmax in C57BL/6 mouse at 0.5 umol/kg, po. It counts as ADME, organism-based. The following applies: in vivo. Also noted: dose 0.5 umol/kg, route oral. In outline:
as §1

Series [3] in a line: AUC in C57BL/6 mouse at 0.5 umol/kg, po. It counts as ADME, organism-based. The following applies: plasma. The essentials:
as §1

Series [4] in a line: Half life in C57BL/6 mouse at 0.5 umol/kg, po. The format is ADME, organism-based. As to conditions: in vivo. The essentials: as §1
Series [5] deals with Mus musculus. As to the kind of experiment: Tmax in C57BL/6 mouse at 0.5 umol/kg, po assessed as transformed cordycepin levels. It counts as ADME, organism-based. As to conditions: in vivo. In outline: as §1
For series [6], the system named is Mus musculus. As to the kind of experiment: AUC in C57BL/6 mouse at 0.5 umol/kg, po assessed as transformed cordycepin levels. As to conditions: in vivo, in the assay text read “500 umol/kg” for “0.5 umol/kg”. The format is ADME, organism-based, Plasma. The essentials:
as §1

Series [7] concerns Mus musculus. As to the kind of experiment: Half life in C57BL/6 mouse at 0.5 umol/kg, po assessed as transformed cordycepin levels. It counts as ADME, organism-based. The following applies: in vivo, in the assay text read “500 umol/kg” for “0.5 umol/kg”. The essentials:
as §1

Series [8] deals with Mus musculus. As to the kind of experiment: Cmax in C57BL/6 mouse at 500 umol/kg, po assessed as transformed cordycepin levels. As to conditions: in vivo.
The subject of series [9] is Mus musculus. Put plainly: Half life in C57BL/6 mouse at 500 umol/kg, po assessed as transformed cordycepin levels. The following applies: in vivo.

Consider `Nc1ncnc2c1ncn2[C@@H]1O[C@H](CO)C[C@H]1O` [CORDYCEPIN], for which the Tmax in series [1] and in series [5] was 1.5 h each time. Moreover, the Cmax in series [2] and in series [8] was 10.1 µM in each case. In addition, the AUC in series [3] and in [6] was 19.2 µM·h throughout. For the same compound, the half-life in [4] is 2.1 h. Moreover, the t1/2 in series [7] worked out at 2.1 h.

In the case of `CCCCCCCCCCCCCCCCCC(=O)Nc1ncnc2c1ncn2[C@@H]1O[C@H](CO)C[C@H]1O`, the Tmax in series [1] is 8 h; in [5] it was 10 h. The Cmax in [2] is 22.1 µM; in [8] it was 2.2 µM. In addition, the AUC in series [3] turned out to be 32.5 µM·h; in [6], 3.7 µM·h. In addition, the half-life in series [4] was 8.6 h. The t1/2 in series [7] was 10.8 h.

As for `CCC(=O)Nc1ncnc2c1ncn2[C@@H]1O[C@H](CO)C[C@H]1O`, the Tmax in series [1] turned out to be 3 h; in [5], 5 h. In addition, the figures for the Cmax in [2] and in series [8] were 120 µM and 14.1 µM, respectively. For the same compound, the figures for the AUC in [3] and in series [6] were 356 µM·h and 59.9 µM·h, respectively. For the same compound, the half-life in [4] is 4.4 h. Also, the t1/2 in series [7] amounted to 7.5 h.

As to `CCCCCCCC(=O)Nc1ncnc2c1ncn2[C@@H]1O[C@H](CO)C[C@H]1O`, the Tmax in series [1] was 5 h; in [5] it was 7 h. For the same compound, the Cmax in [2] worked out at 310 µM; in series [8], 20.6 µM. Also, the AUC came to 1310 µM·h in series [3] and 83.7 µM·h in [6]. The compound also had a half-life in [4] of 6.8 h. In addition, the t1/2 in series [7] came out at 9.4 h.

Consider `CCCCCCCCCCCC(=O)Nc1ncnc2c1ncn2[C@@H]1O[C@H](CO)C[C@H]1O`, for which the Tmax came out at 6 h in [1] and 8 h in series [5]. For the same compound, the figures for the Cmax in series [2] and in series [8] were 160 µM and 15 µM, respectively. The AUC in [3] was 672 µM·h; in series [6], 69.1 µM·h. The half-life in [4] is 8.3 h. In series [9], the t1/2 was 10.5 h.

Values taken from ChEMBL document CHEMBL1153879, “Synthesis and pharmacokinetic evaluation of novel N-acyl-cordycepin derivatives with a normal alkyl chain” (Eur J Med Chem, 2009).
